Among the data in ChEMBL document CHEMBL5696442, “Discovery of type II inhibitors of TGFβ-activated kinase 1 (TAK1) and mitogen-activated protein kinase kinase kinase kinase 2 (MAP4K2)” (J Med Chem, 2015) are inhibition, residual activity and percent of control values, retold here.

Active and inactive are the calls of the source. The calls are words filed in the database; no cut-off is given here.

In assay [1] the target is Serine/threonine-protein kinase PLK1 (Homo sapiens) (UniProt P53350). The assay is described as follows: Inhibition of PLK1 Lys2 labeling site in human A-375 cells at 0.5 uM by KiNativ Profiling analysis relative to control. It counts as cell-based.
Assay [2] concerns the target T1, Serine/threonine-protein kinase Sgk3 (Homo sapiens) (UniProt Q96BR1).
T1 sequence (whole entry): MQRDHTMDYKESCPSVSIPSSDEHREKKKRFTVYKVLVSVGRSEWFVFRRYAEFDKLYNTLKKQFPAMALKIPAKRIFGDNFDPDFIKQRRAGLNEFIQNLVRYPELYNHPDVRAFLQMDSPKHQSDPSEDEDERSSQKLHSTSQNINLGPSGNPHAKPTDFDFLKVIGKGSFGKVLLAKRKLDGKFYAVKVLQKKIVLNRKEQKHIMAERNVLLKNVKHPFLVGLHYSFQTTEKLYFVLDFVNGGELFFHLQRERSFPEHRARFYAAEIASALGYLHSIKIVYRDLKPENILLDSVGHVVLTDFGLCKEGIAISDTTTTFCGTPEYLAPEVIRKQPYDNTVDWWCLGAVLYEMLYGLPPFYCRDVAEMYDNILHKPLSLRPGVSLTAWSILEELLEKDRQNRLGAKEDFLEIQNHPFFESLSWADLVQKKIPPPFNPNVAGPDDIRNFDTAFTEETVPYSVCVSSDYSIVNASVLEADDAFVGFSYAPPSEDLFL
The assay is described as follows: Inhibition of SGK3 Lys1 labeling site in human A-375 cells at 5 uM by KiNativ Profiling analysis relative to control. It counts as cell-based.

Assay [3] deals with Cyclin-dependent kinase 1 (Homo sapiens) (UniProt P06493). The assay is described as follows: Inhibition of CDC2 Lys2 labeling site harbouring VLHRDLKPQNLLIDDKGTIK in human A-375 cells at 0.5 uM by KiNativ Profiling analysis relative to control. It counts as cell-based.
The target in assay [4] is G protein-coupled receptor kinase 4 (Homo sapiens) (UniProt P32298). The assay is described as follows: Inhibition of GRK4 (unknown origin) at 1 uM by Ambit Kinomescan binding assay relative to control; values are per cent of control.
The target of assay [5] is Serine/threonine-protein kinase 32A (Homo sapiens) (UniProt Q8WU08). The assay can be described thus: Inhibition of YANK1 (unknown origin) at 1 uM by Ambit Kinomescan binding assay relative to control; values are per cent of control.
For assay [6], the system named is Mast/stem cell growth factor receptor Kit (Homo sapiens), P10721 [V559D,V654A]. The assay can be described thus: Inhibition of KIT V559D/V654A mutant (unknown origin) at 1 uM by Ambit Kinomescan binding assay relative to control; values are per cent of control.
Assay [7] has as its target AP2-associated protein kinase 1 (Homo sapiens) (UniProt Q2M2I8). The assay is described as follows: Inhibition of AAK1 (unknown origin) at 1 uM by Ambit Kinomescan binding assay relative to control.
The target of assay [8] is Ribosomal protein S6 kinase alpha-3 (Homo sapiens) (UniProt P51812). The assay can be described thus: Inhibition of RSK2 Domain 2 K2 labeling site harbouring DLKPSNILYVDESGNPESIR in human Huh-7 cells at 10 uM by KiNativ Profiling analysis relative to control. The class given is cell-based.
The target of assay [9] is T2, NUAK family SNF1-like kinase 1 (Homo sapiens) (UniProt O60285).
T2 sequence (whole entry): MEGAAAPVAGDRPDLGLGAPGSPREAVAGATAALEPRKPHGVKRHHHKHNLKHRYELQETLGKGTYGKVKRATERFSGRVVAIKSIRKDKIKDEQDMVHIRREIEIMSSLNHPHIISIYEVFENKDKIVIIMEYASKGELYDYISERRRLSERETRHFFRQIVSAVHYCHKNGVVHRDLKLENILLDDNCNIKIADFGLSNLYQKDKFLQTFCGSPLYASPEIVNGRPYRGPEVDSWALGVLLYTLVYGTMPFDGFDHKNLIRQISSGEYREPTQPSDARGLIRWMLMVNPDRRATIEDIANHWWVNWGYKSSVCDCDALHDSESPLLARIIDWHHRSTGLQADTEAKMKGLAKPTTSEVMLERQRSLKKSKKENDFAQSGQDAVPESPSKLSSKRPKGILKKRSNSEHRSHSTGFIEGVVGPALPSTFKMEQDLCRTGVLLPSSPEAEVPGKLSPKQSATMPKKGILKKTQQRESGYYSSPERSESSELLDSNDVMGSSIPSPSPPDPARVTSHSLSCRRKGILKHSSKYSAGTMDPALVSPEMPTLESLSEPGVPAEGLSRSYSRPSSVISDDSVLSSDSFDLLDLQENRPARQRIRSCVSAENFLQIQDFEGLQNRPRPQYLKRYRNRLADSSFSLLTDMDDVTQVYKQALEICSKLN
The assay is described as follows: Inhibition of NuaK1 K2 labeling site in human Huh-7 cells at 1 uM by KiNativ Profiling analysis relative to control. It counts as cell-based.

The target of assay [10] is Mitogen-activated protein kinase kinase kinase 1 (Homo sapiens) (UniProt Q13233). The assay can be described thus: Inhibition of MAP3K1 Lys2 labeling site in human A-375 cells at 5 uM by KiNativ Profiling analysis relative to control. The class given is cell-based.
Assay [11] addresses Myosin light chain kinase, smooth muscle (Homo sapiens) (UniProt Q15746). The assay can be described thus: Inhibition of MYLK (unknown origin) at 10 uM by Ambit Kinomescan binding assay. In a few lines:
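In vitro ATP-site competition binding assay against a panel of over 420 kinases (KinomeScan), with compound tested at 10 or 1 μM.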

Assay [12] addresses 5'-AMP-activated protein kinase catalytic subunit alpha-1 (Homo sapiens) (UniProt Q13131). The assay can be described thus: Inhibition of AMPKa1 ATP labeling site in human Huh-7 cells at 10 uM by KiNativ Profiling analysis relative to control. It counts as cell-based.
Assay [13] in a line: Inhibition of TLK1/2 K2 labeling site in human Huh-7 cells at 1 uM by KiNativ Profiling analysis relative to control. Conditions: condition cancer.
Assay [14] addresses Serine/threonine-protein kinase 16 (Homo sapiens) (UniProt O75716). The assay is described as follows: Inhibition of MPSK1 K2 labeling site in human Huh-7 cells at 10 uM by KiNativ Profiling analysis relative to control. It counts as cell-based.
The target of assay [15] is Tyrosine-protein kinase Fyn (Homo sapiens) (UniProt P06241). The assay is described as follows: Inhibition of FYN ACT labeling site in human Huh-7 cell lysate at 1 uM by KiNativ Profiling analysis relative to control. The class given is subcellular.
Assay [16] addresses Serine/threonine-protein kinase MARK2 (Homo sapiens) (UniProt Q7KZI7). The assay can be described thus: Inhibition of MARK2 Lys1 labeling site harbouring EVAVKIIDKTQLNSSSLQK in human Huh-7 cell lysate at 1 uM by KiNativ Profiling analysis relative to control. The class given is subcellular.
The target of assay [17] is Serine/threonine-protein kinase Nek7 (Homo sapiens) (UniProt Q8TDX7). The assay can be described thus: Inhibition of NEK7 Lys1 labeling site in human Huh-7 cells at 1 uM by KiNativ Profiling analysis relative to control. It counts as cell-based.

Sequence of 5'-AMP-activated protein kinase catalytic subunit alpha-1 (Homo sapiens) (Q13131 whole entry, looked up): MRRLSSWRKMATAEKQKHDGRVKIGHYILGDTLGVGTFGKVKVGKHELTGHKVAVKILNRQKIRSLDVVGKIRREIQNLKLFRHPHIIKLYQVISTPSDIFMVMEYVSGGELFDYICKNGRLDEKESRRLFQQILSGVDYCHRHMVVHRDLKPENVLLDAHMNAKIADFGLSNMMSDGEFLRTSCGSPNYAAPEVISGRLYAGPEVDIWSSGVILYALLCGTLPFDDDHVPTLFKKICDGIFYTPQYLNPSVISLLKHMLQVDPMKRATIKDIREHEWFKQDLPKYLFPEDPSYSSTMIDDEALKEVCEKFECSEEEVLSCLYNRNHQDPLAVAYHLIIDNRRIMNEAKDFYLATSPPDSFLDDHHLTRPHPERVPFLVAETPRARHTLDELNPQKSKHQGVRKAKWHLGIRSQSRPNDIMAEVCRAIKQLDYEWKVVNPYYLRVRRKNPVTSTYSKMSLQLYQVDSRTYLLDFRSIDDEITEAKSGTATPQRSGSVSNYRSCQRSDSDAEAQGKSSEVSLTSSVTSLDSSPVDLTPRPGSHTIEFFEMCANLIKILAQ
Sequence of G protein-coupled receptor kinase 4 (Homo sapiens) (P32298 whole entry, looked up): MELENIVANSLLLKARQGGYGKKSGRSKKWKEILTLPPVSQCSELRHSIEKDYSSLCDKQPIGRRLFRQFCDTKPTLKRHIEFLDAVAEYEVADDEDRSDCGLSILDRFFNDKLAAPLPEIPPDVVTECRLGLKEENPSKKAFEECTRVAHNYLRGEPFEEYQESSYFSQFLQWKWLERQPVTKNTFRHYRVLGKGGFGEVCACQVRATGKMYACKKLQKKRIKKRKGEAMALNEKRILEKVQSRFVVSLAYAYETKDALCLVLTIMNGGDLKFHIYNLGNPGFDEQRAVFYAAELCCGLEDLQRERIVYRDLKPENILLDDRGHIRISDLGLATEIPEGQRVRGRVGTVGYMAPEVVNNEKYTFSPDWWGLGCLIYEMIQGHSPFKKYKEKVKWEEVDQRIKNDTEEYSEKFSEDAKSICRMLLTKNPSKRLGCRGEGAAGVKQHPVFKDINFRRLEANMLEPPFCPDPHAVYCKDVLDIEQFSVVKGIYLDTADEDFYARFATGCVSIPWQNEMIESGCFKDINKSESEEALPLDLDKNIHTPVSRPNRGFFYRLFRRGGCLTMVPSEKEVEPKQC
Sequence of Myosin light chain kinase, smooth muscle (Homo sapiens) (Q15746 whole entry): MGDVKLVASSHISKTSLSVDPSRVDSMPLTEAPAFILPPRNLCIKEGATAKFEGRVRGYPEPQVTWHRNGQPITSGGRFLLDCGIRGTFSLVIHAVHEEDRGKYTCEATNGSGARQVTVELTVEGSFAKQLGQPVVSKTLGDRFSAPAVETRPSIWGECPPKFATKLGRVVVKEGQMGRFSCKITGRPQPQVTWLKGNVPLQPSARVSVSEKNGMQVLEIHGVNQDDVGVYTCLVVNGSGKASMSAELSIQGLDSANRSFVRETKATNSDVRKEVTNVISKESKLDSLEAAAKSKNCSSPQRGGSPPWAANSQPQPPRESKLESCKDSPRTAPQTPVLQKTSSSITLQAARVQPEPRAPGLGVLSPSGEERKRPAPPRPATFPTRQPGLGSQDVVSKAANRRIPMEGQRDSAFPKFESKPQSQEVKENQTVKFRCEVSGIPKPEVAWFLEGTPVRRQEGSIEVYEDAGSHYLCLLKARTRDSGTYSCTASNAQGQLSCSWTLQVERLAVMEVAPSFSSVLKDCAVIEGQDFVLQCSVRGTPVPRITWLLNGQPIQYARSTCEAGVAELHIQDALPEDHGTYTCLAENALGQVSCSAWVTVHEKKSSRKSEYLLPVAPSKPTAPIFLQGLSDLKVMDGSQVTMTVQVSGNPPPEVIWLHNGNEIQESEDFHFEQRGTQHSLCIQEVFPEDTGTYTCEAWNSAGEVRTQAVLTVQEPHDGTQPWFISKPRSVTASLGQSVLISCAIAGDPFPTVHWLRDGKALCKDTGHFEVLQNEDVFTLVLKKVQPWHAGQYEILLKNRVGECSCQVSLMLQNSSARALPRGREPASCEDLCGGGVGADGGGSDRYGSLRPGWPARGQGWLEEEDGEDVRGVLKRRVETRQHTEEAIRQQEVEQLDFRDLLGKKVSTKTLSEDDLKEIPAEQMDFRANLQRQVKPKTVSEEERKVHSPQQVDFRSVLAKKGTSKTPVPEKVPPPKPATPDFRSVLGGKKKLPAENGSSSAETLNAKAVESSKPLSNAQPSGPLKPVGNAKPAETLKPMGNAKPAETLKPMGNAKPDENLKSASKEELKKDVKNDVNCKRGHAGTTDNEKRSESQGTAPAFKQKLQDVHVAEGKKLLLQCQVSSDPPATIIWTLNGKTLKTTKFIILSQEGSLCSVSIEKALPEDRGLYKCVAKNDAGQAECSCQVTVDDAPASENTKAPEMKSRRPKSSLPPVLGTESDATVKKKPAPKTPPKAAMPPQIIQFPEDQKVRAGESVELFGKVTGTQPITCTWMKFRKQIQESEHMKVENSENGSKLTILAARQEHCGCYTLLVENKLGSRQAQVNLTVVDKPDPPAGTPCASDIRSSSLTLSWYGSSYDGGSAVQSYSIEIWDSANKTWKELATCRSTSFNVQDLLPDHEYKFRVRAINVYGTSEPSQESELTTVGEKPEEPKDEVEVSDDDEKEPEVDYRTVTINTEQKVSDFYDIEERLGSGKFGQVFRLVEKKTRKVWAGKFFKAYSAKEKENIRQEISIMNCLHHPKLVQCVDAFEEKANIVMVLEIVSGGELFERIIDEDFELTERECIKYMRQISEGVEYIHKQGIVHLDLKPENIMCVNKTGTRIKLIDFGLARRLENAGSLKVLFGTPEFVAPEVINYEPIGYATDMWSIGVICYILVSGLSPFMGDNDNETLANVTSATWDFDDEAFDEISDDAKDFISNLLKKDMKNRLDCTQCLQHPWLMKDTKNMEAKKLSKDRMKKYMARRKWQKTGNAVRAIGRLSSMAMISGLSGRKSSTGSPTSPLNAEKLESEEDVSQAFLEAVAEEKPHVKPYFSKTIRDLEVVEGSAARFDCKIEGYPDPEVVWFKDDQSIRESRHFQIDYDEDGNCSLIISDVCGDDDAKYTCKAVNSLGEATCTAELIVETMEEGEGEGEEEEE
Sequence of Serine/threonine-protein kinase 32A (Homo sapiens) (Q8WU08 whole entry): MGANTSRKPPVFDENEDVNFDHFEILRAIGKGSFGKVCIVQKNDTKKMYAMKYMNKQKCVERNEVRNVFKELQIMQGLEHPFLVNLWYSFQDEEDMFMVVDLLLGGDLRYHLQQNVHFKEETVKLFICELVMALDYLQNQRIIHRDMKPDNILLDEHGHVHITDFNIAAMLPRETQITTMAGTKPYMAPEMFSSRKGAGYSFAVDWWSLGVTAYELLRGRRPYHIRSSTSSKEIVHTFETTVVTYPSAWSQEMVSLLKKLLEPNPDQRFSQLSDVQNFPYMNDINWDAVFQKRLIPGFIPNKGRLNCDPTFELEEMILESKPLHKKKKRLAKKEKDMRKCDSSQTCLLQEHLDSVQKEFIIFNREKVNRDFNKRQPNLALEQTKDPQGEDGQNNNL
Sequence of Ribosomal protein S6 kinase alpha-3 (Homo sapiens) (P51812 whole entry, the tested form may be a part): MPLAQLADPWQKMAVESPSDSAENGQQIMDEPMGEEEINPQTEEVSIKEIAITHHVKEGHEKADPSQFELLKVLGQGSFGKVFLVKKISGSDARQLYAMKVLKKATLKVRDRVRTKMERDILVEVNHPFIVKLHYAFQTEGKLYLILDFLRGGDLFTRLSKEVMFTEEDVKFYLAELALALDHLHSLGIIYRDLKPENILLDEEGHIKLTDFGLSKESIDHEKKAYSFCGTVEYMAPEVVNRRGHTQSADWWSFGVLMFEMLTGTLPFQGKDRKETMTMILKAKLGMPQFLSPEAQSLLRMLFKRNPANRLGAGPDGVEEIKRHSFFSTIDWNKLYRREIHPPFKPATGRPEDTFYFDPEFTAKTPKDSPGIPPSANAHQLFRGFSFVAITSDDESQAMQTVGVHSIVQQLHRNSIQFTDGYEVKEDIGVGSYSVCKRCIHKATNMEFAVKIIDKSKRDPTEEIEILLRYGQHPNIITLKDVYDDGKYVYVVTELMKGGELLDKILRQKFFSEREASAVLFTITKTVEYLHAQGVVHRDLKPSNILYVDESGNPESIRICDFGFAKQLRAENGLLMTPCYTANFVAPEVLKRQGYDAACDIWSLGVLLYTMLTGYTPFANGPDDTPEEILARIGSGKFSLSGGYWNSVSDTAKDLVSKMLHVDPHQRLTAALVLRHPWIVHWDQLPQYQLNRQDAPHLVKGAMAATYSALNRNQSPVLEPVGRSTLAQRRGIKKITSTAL
Sequence of Serine/threonine-protein kinase PLK1 (Homo sapiens) (P53350 whole entry): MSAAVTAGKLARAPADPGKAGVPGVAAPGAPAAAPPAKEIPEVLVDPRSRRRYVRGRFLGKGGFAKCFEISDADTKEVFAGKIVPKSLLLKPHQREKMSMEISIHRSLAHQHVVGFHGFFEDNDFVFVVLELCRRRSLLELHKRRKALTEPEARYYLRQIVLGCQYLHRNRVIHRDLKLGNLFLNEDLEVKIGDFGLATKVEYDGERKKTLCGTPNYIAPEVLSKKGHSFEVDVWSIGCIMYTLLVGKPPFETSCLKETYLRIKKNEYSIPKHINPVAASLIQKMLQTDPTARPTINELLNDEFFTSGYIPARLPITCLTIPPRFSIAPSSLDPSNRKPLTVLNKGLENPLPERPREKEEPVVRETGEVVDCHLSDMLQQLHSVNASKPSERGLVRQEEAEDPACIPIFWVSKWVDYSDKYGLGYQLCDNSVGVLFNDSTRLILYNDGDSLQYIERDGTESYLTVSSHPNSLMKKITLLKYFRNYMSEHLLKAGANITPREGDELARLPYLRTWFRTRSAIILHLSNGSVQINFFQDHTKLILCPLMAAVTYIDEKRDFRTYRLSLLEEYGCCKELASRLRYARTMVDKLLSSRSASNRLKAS

As to `CCN1CCN(Cc2ccc(NC(=O)c3ccc(C)c(/C=C/c4cnc5[nH]ccc5c4OC)c3)cc2C(F)(F)F)CC1`, the inhibition in assay [1] is 13.2%; in [2], -9.4%; in assay [3], 5.8%; in assay [7], 67%. For the same molecule, the residual activity in assay [4] came out at 40%; in [6] it was 7.1%. For the same molecule, the percent of control in assay [5] stood at 100%.
With `CCN1CCN(Cc2ccc(NC(=O)c3ccc(C)c(Oc4ccnc5[nH]ccc45)c3)cc2C(F)(F)F)CC1`, the inhibition was 14.5% in assay [8]; -9.8% in [9]; 83.9% in assay [10]; 14% in assay [12]; 19.2% in assay [14]. In assay [11], the inhibition entry is “inactive”. For the same molecule, the inhibition at 1 µM in assay [13] is -1.1%.
On to `CNc1cc(Oc2cc(C(=O)Nc3cc(N4CCN(C)CC4)cc(C(F)(F)F)c3)ccc2C)ncn1`, for which the inhibition in [15] is 22%; in [16], 7.4%; in [17], 7.6%.
